Activity calls are given as the source filed them. The rule behind the calls is not given here.
Experiments:
A549 [1] = test: Induction of apoptosis in human A549 cells assessed as late apoptotic cells at 6.5 uM after 24 hrs using Annexin V-FITC and PI staining by flow cytometry (reference value: 85.7 %); assay type: functional
NCI-H522 = test: Cytotoxicity against human NCI-H522 cells; assay type: functional
Procedure, shortened: (§1)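 NCI 60-cell panel second-stage testing by NCI standard procedures. Compound was dissolved in DMSO and tested at five 10-fold dilutions: 10^-4, 10^-5, 10^-6, 10^-7 and 10^-8 M.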

A549 [2] = test: Induction of cell cycle arrest in human A549 cells assessed as accumulation at G0/G1 phase at 6.5 uM after 48 hrs by propidium iodide staining-based FACS analysis (reference value: 56.26 %); assay type: functional
Procedure, shortened: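 A549 cells (1 × 10^6) in six-well plates received 6.5 µM (final) for 24 h or 48 h. Floating and adherent cells were fixed in 70% ethanol, washed in PBS, then stained for 20 min with 50 µg/mL propidium iodide in hypotonic citrate/Triton X-100 buffer with DNase-free RNase A. Cells were analysed by FACS.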

SK-OV-3 = test: Cytotoxicity against human SKOV3 cells; assay type: functional
Procedure, shortened: (§2)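 NCI 60-cell-line panel protocol. Primary screen used a single 10^-5 M concentration with 48 h incubation, and percent growth was read against untreated cells by sulforhodamine B protein staining. The five-dose follow-up used a DMSO solution at five 10-fold dilutions from 10^-4 to 10^-8 M.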

RXF 393 = test: Cytotoxicity against human RXF393 cells; assay type: functional; procedure, shortened: as §1
OVCAR-4 = test: Cytotoxicity against human OVCAR4 cells; assay type: functional; procedure, shortened: as §1
SK-MEL-5 = test: Cytotoxicity against human SK-MEL-5 cells; assay type: functional; procedure, shortened: as §2
NCI-H23 = test: Cytotoxicity against human NCI-H23 cells; assay type: functional; procedure, shortened: as §1
MDA-MB-231 = test: Cytotoxicity against human MDA-MB-231 cells; assay type: functional; procedure, shortened: as §1
ACHN = test: Cytotoxicity against human ACHN cells; assay type: functional; procedure, shortened: as §1
COLO 205 = test: Cytotoxicity against human COLO205 cells; assay type: functional; procedure, shortened: as §1
K562 = test: Cytotoxicity against human K562 cells; assay type: functional; procedure, shortened: as §1
OVCAR-5 = test: Cytotoxicity against human OVCAR5 cells; assay type: functional; procedure, shortened: as §1
KM12 = test: Cytotoxicity against human KM12 cells; assay type: functional; procedure, shortened: as §1
EKVX = test: Cytotoxicity against human EKVX cells; assay type: functional; procedure, shortened: as §1
SNB-75 [3] = test: Cytotoxicity against human SNB75 cells; assay type: functional; procedure, shortened: as §2
SF-295 = test: Cytotoxicity against human SF295 cells; assay type: functional; procedure, shortened: as §1
A549 [4] = test: Growth inhibition of human A549 cells; assay type: functional, cell-based
Procedure, shortened: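 MTT reduction assay. Cells were seeded at 1 × 10^4 per well in DMEM with 10% FBS and pre-incubated 24 h at 37 °C under CO2. Compounds were diluted in medium and incubated 24 h. Medium was then removed, MTT (5 mg/mL stock) added for 4 h, formazan dissolved in DMSO, and absorbance read at 540 nm.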

HOP-62 = test: Cytotoxicity against human HOP62 cells; assay type: functional; procedure, shortened: as §1
SR = test: Cytotoxicity against human SR cells; assay type: functional; procedure, shortened: as §2
UACC-62 = test: Cytotoxicity against human UACC62 cells; assay type: functional; procedure, shortened: as §2
T47D = test: Cytotoxicity against human T47D cells; assay type: functional; procedure, shortened: as §2
UACC-257 = test: Cytotoxicity against human UACC257 cells; assay type: functional; procedure, shortened: as §2
A498 = test: Cytotoxicity against human A498 cells; assay type: functional; procedure, shortened: as §1
A549 [5] = test: Induction of apoptosis in human A549 cells assessed as pre-necrotic cells at 6.5 uM after 48 hrs using Annexin V-FITC and PI staining by flow cytometry (reference value: 0.5 %); assay type: functional
A549 [6] = test: Induction of apoptosis in human A549 cells assessed as cytoplasmic condensation at 6.5 uM after 24 to 48 hrs by Hoechst 33342 staining; assay type: functional, cell-based
Procedure, shortened: (§3)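 A549 cells were grown 24 h on coverslips at 10,000 cells, then exposed to 6.5 µM for 24 h and 48 h, with 0.001% DMSO vehicle controls. Hoechst 33342 (0.5 µg/mL) with 4% paraformaldehyde was applied for 30 min at 37 °C. Random fields were examined by fluorescence microscopy, scoring relative fluorescence and nuclear fragmentation.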

A549 [7] = test: Induction of apoptosis in human A549 cells assessed as apoptotic bodies formation at 6.5 uM after 24 to 48 hrs by Hoechst 33342 staining; assay type: functional, cell-based; procedure, shortened: as §3
MCF7 = test: Cytotoxicity against human MCF7 cells; assay type: functional; procedure, shortened: as §1
SNB-75 [8] = test: Anticancer activity against human SNB75 cells assessed as mean cell growth at 10^-5 M after 48 hrs by SRB assay; assay type: functional
Procedure, shortened: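 NCI-60 primary screen run to the US NCI protocol. Compound added at a single concentration of 10^-5 M and cultures incubated 48 h. The end point was sulforhodamine B (SRB) protein staining, reported as percent growth of treated cells relative to untreated control cells.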

NCI-H226 = test: Cytotoxicity against human NCI-H226 cells; assay type: functional; procedure, shortened: as §1
A549 [9] = test: Induction of apoptosis in human A549 cells assessed as apoptotic cells at 6.5 uM after 24 hrs using Annexin V-FITC and PI staining by flow cytometry (reference value: 2.6 %); assay type: functional
Malme-3M = test: Cytotoxicity against human MALME-3M cells; assay type: functional; procedure, shortened: as §1
SNB-19 = test: Cytotoxicity against human SNB19 cells; assay type: functional; procedure, shortened: as §2
IGROV-1 = test: Cytotoxicity against human IGROV1 cells; assay type: functional; procedure, shortened: as §1

IC50 (A549 [4]): 6.5 µM
Structure (SMILES): O=C1Nc2ccccc2/C1=C\c1nc(-c2ccccc2F)n2ccccc12
Activity (A549 [1]): 7.2%
GI50 (NCI-H522): 2.18 µM
Activity (A549 [2]): 75.85%
GI50 (SK-OV-3): 3.46 µM
GI50 (RXF 393): 3.41 µM
GI50 (OVCAR-4): 1.81 µM
GI50 (SK-MEL-5): 2.8 µM
GI50 (NCI-H23): 4.55 µM
GI50 (MDA-MB-231): 2.27 µM
GI50 (ACHN): 3.3 µM
GI50 (COLO 205): 4.08 µM
GI50 (K562): 6.35 µM
GI50 (OVCAR-5): 1.8 µM
GI50 (KM12): 3.49 µM
GI50 (EKVX): 10.6 µM
GI50 (SNB-75 [3]): 1.79 µM
GI50 (SF-295): 3.65 µM
GI50 (HOP-62): 2.37 µM
GI50 (SR): 11 µM
GI50 (UACC-62): 6.32 µM
GI50 (T47D): 2.36 µM
GI50 (UACC-257): 5.2 µM
GI50 (A498): 2.81 µM
Activity (A549 [5]): 0.9%
Activity (A549 [6]): Active
Activity (A549 [7]): Active
GI50 (MCF7): 2.1 µM
Activity (SNB-75 [8]): 18.49%
GI50 (NCI-H226): 4.78 µM
Activity (A549 [9]): 61.5%
GI50 (Malme-3M): 3.07 µM
GI50 (SNB-19): 4.7 µM
GI50 (IGROV-1): 2.04 µM
